The subject of data set [1] is Human alphaherpesvirus 1. Put plainly: Antiviral activity against Herpes simplex virus 1 assessed as plaque reduction at 1.75 x 10^-5 M by cell-based assay relative to vidarabine. It counts as functional. A digest of the protocol: (§1)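 HSV-1 plaque-reduction assay by the Hsiung–Melnick procedure. Challenge was 125-300 plaque-forming units. An ara-A control was run alongside each sample at the same molar concentration with an identical virus challenge. Data were confirmed by duplicate assay (±10%).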

The target of the next data set is T1, Adenosine deaminase (Bos taurus, UniProt P56658).
T1 sequence (P56658 whole entry): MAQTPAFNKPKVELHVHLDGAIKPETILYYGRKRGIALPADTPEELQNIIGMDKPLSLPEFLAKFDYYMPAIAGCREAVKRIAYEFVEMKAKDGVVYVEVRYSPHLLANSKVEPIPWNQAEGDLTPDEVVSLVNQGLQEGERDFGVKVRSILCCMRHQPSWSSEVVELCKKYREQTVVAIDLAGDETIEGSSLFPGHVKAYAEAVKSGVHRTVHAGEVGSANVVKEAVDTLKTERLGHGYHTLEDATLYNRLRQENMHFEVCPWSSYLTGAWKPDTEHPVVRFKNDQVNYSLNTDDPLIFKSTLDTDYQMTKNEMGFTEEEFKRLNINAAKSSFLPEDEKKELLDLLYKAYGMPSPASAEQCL
Put plainly: Activity of calf mucosal adenosine deaminase assessed as enzyme-mediated drug metabolism by liquid chromatographic analysis. The class given is ADME. The following applies: cattle. A digest of the protocol: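 Drug exposed to the deaminase, with enzyme level also raised 10- and 100-fold. Reaction mixtures analysed by reverse-phase C18 LC (aqueous acetonitrile eluent, 254-nm UV detection) for unchanged substrate.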

Data set [2] is described as follows: Aqueous solubility of the compound at pH 7. The class given is physicochemical.
For data set [3], the system named is Human alphaherpesvirus 1. Put plainly: Antiviral activity against Herpes simplex virus 1 assessed as plaque reduction at 1.75 x 10^-5 M by cell-based assay relative to control. It counts as functional. Put shortly:
as §1

The species entered for data set [4] is Cavia porcellus. Put plainly: Toxicity in albino guinea pig assessed as death at 3% compound concentration treated intravaginally bid for 4 days. It counts as organism-based. The following applies: in vivo, other, 96 h. Put shortly:
(§2)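 Uninfected control animals received drug ointment intravaginally (topical), twice daily for 4 days, in an amount enough to fill the vagina.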

Data set [5] relates to Human alphaherpesvirus 2. Put plainly: Antiviral activity against Herpes simplex virus 2 Magill infected in guinea pig assessed as prevention of paralysis at 3% compound concentration treated intravaginally bid for 4 days measured on day 16 post-infection. It counts as functional, organism-based. Put shortly: (§3)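 Animals were infected intravaginally with 1 × 10^2.82 PFU in 0.1 mL. Drug ointments were given intravaginally starting 4 h postinfection, then twice daily for 4 days, filling the vagina. Clinical signs were scored as animals positive/infected. Cure meant no symptoms, or symptoms healed by day 16 postinfection; it was reported as cured/infected.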

Data set [6] is filed under the species Cavia porcellus. Put plainly: Toxicity in albino guinea pig assessed as development of erythema at 3% compound concentration treated intravaginally bid for 4 days. It counts as organism-based. Particulars: in vivo, other, 96 h. Put shortly: as §2
The subject of data set [7] is Human alphaherpesvirus 2. Put plainly: Antiviral activity against Herpes simplex virus 2 Magill infected in guinea pig assessed as prevention of vaginal discharge at 3% compound concentration treated intravaginally bid for 4 days measured on day 16 post-infection. It counts as functional, organism-based. A digest of the protocol: as §3
Data set [8] has as its system Human alphaherpesvirus 2. Put plainly: Antiviral activity against Herpes simplex virus 2 Magill infected in guinea pig assessed as prevention of vesiculation of labia and vulva at 3% compound concentration treated intravaginally bid for 4 days measured on day 16 post-infection. It counts as functional, organism-based. Put shortly:
as §3

For data set [9], the system named is Human alphaherpesvirus 2. Put plainly: Antiviral activity against Herpes simplex virus 2 Magill infected in guinea pig assessed as prevention of vulvo-vaginal swelling at 3% compound concentration treated intravaginally bid for 4 days measured on day 16 post-infection. It counts as functional, organism-based. A digest of the protocol:
as §3

Data set [10] deals with Human alphaherpesvirus 2. Put plainly: Antiviral activity against Herpes simplex virus 2 Magill infected in guinea pig assessed as prevention of inflammation at 3% compound concentration treated intravaginally bid for 4 days measured on day 16 post-infection. It counts as functional, organism-based. A digest of the protocol:
as §3

For data set [11], the system named is Human alphaherpesvirus 1. Put plainly: Antiviral activity against Herpes simplex virus 1 assessed as plaque reduction at 1.83 x 10^-5 M by cell-based assay relative to control. It counts as functional. A digest of the protocol: as §1
In data set [12] the test system is Human alphaherpesvirus 1. Put plainly: Antiviral activity against Herpes simplex virus 1 assessed as plaque reduction at 1.83 x 10^-5 M by cell-based assay relative to vidarabine. Particulars: Human alphaherpesvirus 1, read-out: INH. It counts as functional. A digest of the protocol: as §1
The subject of data set [13] is Human alphaherpesvirus 1. Put plainly: Antiviral activity against Herpes simplex virus 1 assessed as plaque reduction at 0.18 x 10^-5 M by cell-based assay relative to vidarabine. It counts as functional. Put shortly:
as §1

Data set [14] has as its system Human alphaherpesvirus 2. Put plainly: Antiviral activity against Herpes simplex virus 2 Magill infected in guinea pig assessed as prevention of death at 3% compound concentration treated intravaginally bid for 4 days measured on day 16 post-infection. The class given is functional, organism-based. A digest of the protocol:
as §3

The test system of data set [15] is Human alphaherpesvirus 1. Put plainly: Antiviral activity against Herpes simplex virus 1 assessed as plaque reduction at 0.17 x 10^-5 M by cell-based assay relative to control. It counts as functional. Put shortly: as §1
The test system of data set [16] is Human alphaherpesvirus 1. Put plainly: Antiviral activity against Herpes simplex virus 1 assessed as plaque reduction at 1.71 x 10^-5 M by cell-based assay relative to vidarabine. The class given is functional. A digest of the protocol: as §1
The test system of data set [17] is Human alphaherpesvirus 1. Put plainly: Antiviral activity against Herpes simplex virus 1 assessed as plaque reduction at 0.17 x 10^-5 M by cell-based assay relative to vidarabine. The class given is functional. A digest of the protocol: as §1
In data set [18] the test system is Human alphaherpesvirus 1. Put plainly: Antiviral activity against Herpes simplex virus 1 assessed as plaque reduction at 0.53 x 10^-5 M by cell-based assay relative to control. It counts as functional. The following applies: Human alphaherpesvirus 1, read-out: INH. A digest of the protocol:
as §1

The subject of data set [19] is Human alphaherpesvirus 1. Put plainly: Antiviral activity against Herpes simplex virus 1 assessed as plaque reduction at 0.53 x 10^-5 M by cell-based assay relative to vidarabine. The class given is functional. Put shortly:
as §1

Data set [20] has as its system Human alphaherpesvirus 1. Put plainly: Antiviral activity against Herpes simplex virus 1 assessed as plaque reduction at 0.18 x 10^-5 M by cell-based assay relative to control. The class given is functional. Put shortly: as §1
The test system of data set [21] is Human alphaherpesvirus 1. Put plainly: Antiviral activity against Herpes simplex virus 1 assessed as plaque reduction at 0.54 x 10^-5 M by cell-based assay relative to vidarabine. It counts as functional. A digest of the protocol:
as §1

Values after ≈ are worked out from the molar mass of the structure shown. Active and inactive are the calls of the source. No cut-off for these calls is given here.

`CC(C)C(=O)OC[C@H]1O[C@@H](n2cnc3c(N)ncnc32)[C@@H](O)[C@@H]1OC(=O)C(C)C`: the inhibition at 17.5 µM amounted to 90% in the data set with Human alphaherpesvirus 1 [1] and 0% with Human alphaherpesvirus 1 [3]. Besides, the Stability result on Adenosine deaminase was “Stable”. Besides, in data set [2] (aqueous, read-out: solubility), the solubility was found to be 20 µg/mL (≈ 0.0491 mM).
In the case of `CCC(=O)O[C@H]1[C@H](OC(=O)CC)[C@@H](CO)O[C@H]1n1cnc2c(N)ncnc21`, the Activity result in the data set listed under Cavia porcellus [4] and in the data set filed under Cavia porcellus [6] was “Toxic” each time. The outcome with Human alphaherpesvirus 2 [5], with Human alphaherpesvirus 2 [7], with Human alphaherpesvirus 2 [8], in the data set with Human alphaherpesvirus 2 [9], in the data set with Human alphaherpesvirus 2 [10] and in the data set on Human alphaherpesvirus 2 [14] was Active. Besides, the Stability entry at Adenosine deaminase was “Stable”. Besides, the solubility in data set [2] (aqueous, read-out: solubility) is 4500 µg/mL (≈ 11.9 mM). Moreover, the inhibition at 18.3 µM in the data set on Human alphaherpesvirus 1 [11] amounted to 15%; with Human alphaherpesvirus 1 [12] it was 90%. Moreover, the inhibition at 1.8 µM with Human alphaherpesvirus 1 [13] turned out to be 60%.
Take `CC(=O)O[C@H]1[C@H](O)[C@H](n2cnc3c(N)ncnc32)O[C@@H]1CO`: the inhibition at 1.7 µM with Human alphaherpesvirus 1 [15] was 9%; with Human alphaherpesvirus 1 [17] it was 36%. For the same compound, the inhibition at 17.1 µM in the data set on Human alphaherpesvirus 1 [16] came to 87%. At Adenosine deaminase, the Stability result is recorded as “Unstable”. Besides, the solubility result in data set [2] (buffer) was “soluble”.
Regarding `CC(=O)O[C@H]1[C@H](O)[C@@H](CO)O[C@H]1n1cnc2c(N)ncnc21`, the inhibition at 1.7 µM in the data set on Human alphaherpesvirus 1 [15] was determined as 0%; in the data set with Human alphaherpesvirus 1 [17], 60%. Besides, the inhibition at 17.1 µM in the data set with Human alphaherpesvirus 1 [16] came to 90%. At Adenosine deaminase, the Stability entry was “Stable”. The solubility entry in data set [2] (buffer) is “soluble”.
For the compound `CC(C)C(=O)O[C@H]1[C@H](OC(=O)C(C)C)[C@@H](CO)O[C@H]1n1cnc2c(N)ncnc21`, the inhibition at 17.1 µM with Human alphaherpesvirus 1 [16] worked out at 90%. Besides, the Stability entry at Adenosine deaminase is given as “Stable”. For the same compound, the inhibition at 5.3 µM in the data set on Human alphaherpesvirus 1 [18] came out at 0%; with Human alphaherpesvirus 1 [19], 73%. Moreover, in data set [2] (aqueous, read-out: solubility), the solubility came out at 420 µg/mL (≈ 1.03 mM).
Turning to `CC(C)C(=O)O[C@H]1[C@H](O)[C@H](n2cnc3c(N)ncnc32)O[C@@H]1CO`, the results for the inhibition at 1.8 µM in the data set with Human alphaherpesvirus 1 [20] and with Human alphaherpesvirus 1 [13] were 26% and 60%, respectively. Moreover, the inhibition at 17.5 µM in the data set with Human alphaherpesvirus 1 [1] is 90%; in the data set on Human alphaherpesvirus 1 [3], 99%. On Adenosine deaminase, the Stability result was “Unstable”. The solubility result in data set [2] (buffer) is reported as “soluble”.
For the compound `CC(=O)OC[C@H]1O[C@@H](n2cnc3c(N)ncnc32)[C@@H](O)[C@@H]1OC(C)=O`, the inhibition at 5.4 µM with Human alphaherpesvirus 1 [21] is 79%. Moreover, the inhibition at 17.5 µM was determined as 87% with Human alphaherpesvirus 1 [1] and 81% in the data set with Human alphaherpesvirus 1 [3]. In addition, the Stability result at Adenosine deaminase is on record as “Stable”. Besides, the solubility in [2] (aqueous, read-out: solubility) is 4700 µg/mL (≈ 13.4 mM).
